# Compound activity from PubChem.
# Shown are actives, neighbours in structure and some others; about 3.8% of the full set was active somewhere.
# KCNK3 block – human KCNK3 channel inhibitors, primary screen, CHO cells, FluxOR thallium flux, B-score; AID 602410, 2012; 340,000 tested, 0.84% active; FluxOR fluorescence; hits give low values; B-score at 10 µM;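 active means B-score under library mean minus 4 SD, starting fluorescence ratio at most library mean plus 5 SD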;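 further: more negative B-score means stronger inhibition of thallium flux through KCNK3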
# Kir21 inh – inhibitors of mouse Kir2.1 inward-rectifier potassium channel. HEK293-Kir2.1, FluxOR thallium flux fluorescence; hits give low values. B-score at 10 µM. 310,000 tested, 0.85% active. Inward rectifier potassium channel 2 (Mus musculus), P35561;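 active means fluorescence ratio B-score at or below minus 3 SD of library scores, with starting-brightness B-score within 2 SD, cut at about -4.2 in these data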;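 further: channel flux triggered by added potassium and thallium sulfate stimulus; B-score of peak minus minimum fluorescence over baseline after thallium stimulus; more negative B-score means stronger Kir2.1 block with less thallium influx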
# KCNQ1 block – inhibitors of human KCNQ1 channel, primary screen, cell-based, thallium flux, high-throughput. AID 2642, 2010. 310,000 tested, 1.3% active. CHO-K1 KCNQ1, FluxOR thallium flux fluorescence; hits give high values. B-score at 10 µM;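 active means compounds whose thallium flux B-score, printed positive for inhibition, exceeds three library SD while starting fluorescence stays within three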;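 further: channel opened by potassium depolarization with thallium stimulus after 20 min compound exposure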
# Target sequence (P51787 whole entry, looked up): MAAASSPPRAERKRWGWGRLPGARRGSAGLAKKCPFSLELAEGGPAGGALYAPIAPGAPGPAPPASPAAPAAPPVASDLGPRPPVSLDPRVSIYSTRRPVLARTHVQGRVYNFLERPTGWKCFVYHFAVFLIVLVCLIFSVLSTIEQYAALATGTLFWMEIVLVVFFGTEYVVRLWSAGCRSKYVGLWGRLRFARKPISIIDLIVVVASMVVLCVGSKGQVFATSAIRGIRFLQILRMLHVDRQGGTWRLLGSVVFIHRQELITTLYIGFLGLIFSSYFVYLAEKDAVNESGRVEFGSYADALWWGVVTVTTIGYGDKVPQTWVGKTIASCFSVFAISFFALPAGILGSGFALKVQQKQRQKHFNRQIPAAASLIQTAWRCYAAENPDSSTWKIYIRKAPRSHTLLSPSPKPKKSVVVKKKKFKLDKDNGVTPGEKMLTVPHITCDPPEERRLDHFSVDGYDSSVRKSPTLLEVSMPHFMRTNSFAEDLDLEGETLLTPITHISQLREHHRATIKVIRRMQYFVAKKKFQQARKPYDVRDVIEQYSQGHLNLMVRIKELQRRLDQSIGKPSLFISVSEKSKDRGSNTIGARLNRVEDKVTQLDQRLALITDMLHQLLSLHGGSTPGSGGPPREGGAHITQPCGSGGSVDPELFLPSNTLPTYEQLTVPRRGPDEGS
# KCNK9 inh – KCNK9 potassium channel inhibitors, primary screen, HEK293 cells, thallium flux; Potassium channel subfamily K member 9 (Homo sapiens), Q9NPC2; FluxOR thallium flux fluorescence; hits give low values; B-score at 10 µM; 310,000 tested, 1.2% active; AID 488922, 2010;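 active means ratio B-score over 3 SD below the library mean, with starting fluorescence within 5 SD of its mean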;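 further: negative B-score means less thallium flux so channel inhibition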
# hERG rescue – hERG rescue from dofetilide block, primary screen, cell-based, CHO-hERG, FluxOR thallium flux, dofetilide IC70. Voltage-gated inwardly rectifying potassium channel KCNH2 (Homo sapiens), Q12809. dofetilide IC70 present. activation (rescue from dofetilide block), less the hit threshold, % at 10 µM. 310,000 tested, 0.51% active;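 active means activation above the mean of controls blocked by dofetilide plus 5 SD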;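 further: thallium influx through hERG after potassium depolarization seen as dye fluorescence rise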
# KCNQ1 act – potentiators or activators of KCNQ1 channel, primary screen, cell-based, thallium flux, high-throughput. Potassium voltage-gated channel subfamily KQT member 1 (Homo sapiens), P51787. CHO-K1 KCNQ1, thallium flux FluxOR fluorescence; hits give high values. B-score at 10 µM. 310,000 tested, 0.35% active;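 active means fluorescence ratio B-score, a plate-corrected score, at least three library SD, with initial intensity B-score within 5 SD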
#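 Test system: CHO-K1 cells stably expressing KCNQ1 / Medium: assay buffer / Also added: depolarizing K+/Tl+ stimulus, K2SO4 and Tl2SO4 each 12.5 mM in 5x stock / Incubation: 90 min dye loading and 20 min compound exposure, both at room temperature / Signal: thallium influx via FluxOR fluorescence, kinetic imaging / Evaluation: B score of baseline-normalized fluorescence ratio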
# Numbers stand for hits; - = inactive; . = not tested or not shown.
SMILES,KCNK3 block,Kir21 inh,KCNQ1 block,KCNK9 inh,hERG rescue,KCNQ1 act
CCOC(=O)c1c(C)[nH]c(C(=O)N/N=C\c2ccccc2O)c1C,-,-,-,-,-,-
COc1ccc(C)cc1Nc1c2c(nc3ccccc13)CCC2,-,-9.29,-,-,-,-
O=C(C=C(C(=O)c1ccccc1)c1ccccc1)c1ccccc1,-,.,.,.,.,.
O=c1sc2ccccc2n1CCOc1ccccc1,-,-,-,-,-,-
Cc1ccc(C(=O)C[n+]2cc(-c3ccc(C)cc3)n3c2CCCCC3)cc1,-,-,14,-,-,-
COc1cc(NC(=O)CSc2c3c(nc4ccccc24)CCC3)cc(OC)c1OC,-,-,-,-,-,-
Cc1nc2ccccc2n1Cc1ccc(Br)cc1,-,-,6,-,-,-
Cc1ccc(OCCN2C(=O)c3ccccc3C2=O)c([N+](=O)[O-])c1,-,-,-,-,-,9
COC(=O)c1nn(C23CC4CC(CC(C4)C2)C3)c2c1C(=O)N(c1ccc(Br)cc1)C2=O,-,-,6,-,-,-
Cc1nc(SCC(=O)Nc2ccccc2Cl)c2c(C)c(C)sc2n1,-,.,.,.,.,.
O=C(Nc1ccnn1C1CCN(Cc2cccc(OCCO)c2)CC1)c1cccc(F)c1,-,-,-,-,-,-
COC(=O)c1onc(-c2ccccc2)c1C(=O)OC,-,-,-,-,-,-
O=[N+]([O-])c1cc(Cl)cc(/C=N/Nc2nc3ccccc3s2)c1O,-,-,6,-,-,-
CC(=O)C1=C(C)NC(SCc2ccc(C#N)cc2)=C(C#N)C1c1ccco1 (stereo not drawn),-,.,.,.,.,.
Cc1ccc(C(=O)c2coc3ccc(O)c(CN4CCN(C)CC4)c23)cc1,-,-4.6,-,-,-,-
N#CCCn1cc(C(=O)Nc2ccccc2Br)c(-c2cccs2)n1,-,-,-,-7.3,-,-
O=C1c2ccccc2NC(c2ccccc2O)N1O (stereo not drawn),-,-,-,-,-,8
CCC(C)(C)NC(=O)C(c1cccc(OC)c1)N(C(=O)CNC(=O)c1cccs1)c1cccnc1 (stereo not drawn),-,-,-,-,-,-
O=C(CSc1nnc(SCc2cccc3ccccc23)s1)c1ccc2c(c1)OCO2,-,-,-,-,-,8
Cc1ccc(OCCCCN2CCC(C)CC2)c(Br)c1,-,-6,-,-,-,-
CCOc1ccccc1N(CC(=O)OC)S(C)(=O)=O,-,-,-,-,4.6,-
CCN1C(=O)/C(=C/C=C2/CCCN2C)OC1=S,-,-,-,-,-,-
CCN(C(=O)CSc1nc(-c2cccs2)nc2ccccc12)C1CCS(=O)(=O)C1 (stereo not drawn),-,.,.,.,.,.
O=C(NC(Cc1ccccc1)C(=O)O)c1cccnc1Cl (stereo not drawn),-,-,-,-,-,-
O=C(CCCOc1ccccc1)N1CCc2ccccc2C1,-,-,-,-,-,-
SMILES,KCNK3 block,Kir21 inh,KCNQ1 block,KCNK9 inh,hERG rescue,KCNQ1 act
COc1ccc(CNC(=O)c2csc(Cc3ccc(OC)cc3)n2)cc1,-,-11,-,-,-,-
COc1ccc(OC)c(C(=O)Nc2c(O)ccc3ccccc23)c1,-,-,-,-,-,-
CCOc1ccc(C(=O)COC(=O)c2c(-c3ccccc3)noc2C)cc1,-,-,-,-,-,-
COc1cc(CNCCc2ccccc2)cc(Br)c1OCC(=O)Nc1ccccc1C,-,-11,9,-,-,-
COc1ccc(-c2csc(N3CCN(S(=O)(=O)c4ccc5c(c4)NC(=O)CO5)CC3)n2)cc1,-,-,-,-,-,-
Cc1ccc(CC(=O)NC(C)CCc2ccccc2)cc1 (stereo not drawn),-,-,-,-,-,-
Clc1ccc(CNC2CCCC2)c(Cl)c1,-,-,-,-,-,-
CC(=O)c1csc(CS(=O)(=O)c2ccccn2)n1,-,-,-,-,-,-
COCCOC(=O)/C(=C\c1cc(C(C)(C)C)c(O)c(C(C)(C)C)c1)C(C)=O,-,-5.4,-,-,-,-
Oc1c(Br)cc(Br)cc1C=Nc1ccc2c(c1)OCO2,-,-,-,-,-,14
CNCCCC1Sc2ccccc2Oc2ccccc21 (stereo not drawn),-,-6,-,-,-,-
Cc1ccc(OCC(=O)NC(=S)Nc2ccc(Br)cn2)cc1C,-,-,-,-,-,-
CC(C)(Oc1ccc(Cl)cc1)C(=O)N/N=C/c1cn[nH]c1-c1ccccc1,-,-,-,-7.2,-,-
CC(C)(C)c1ccc(C(=O)NCC(=O)N/N=C/c2cccnc2)cc1,-,-,-,-,-,-
Cc1cc(OCC(=O)NNC(=S)NC(=O)c2ccc(Br)o2)ccc1Cl,-,-,-,-,-,33
CC(C)Cn1nc(C(=O)NCc2ccccc2CN2CCCC2)c2ccccc2c1=O,-,.,.,.,.,.
C/C=C/c1ccc(OCCNCc2ccccc2)c(OC)c1,-,-,-,-,-,-
COc1cc(/C=C2\COC/C(=C\c3ccc(O)c(OC)c3)C2=O)ccc1O,-,-,-,-,-,-
CCN(CC)c1ccc(/C=C/c2nc3ccccc3s2)cc1,.,-,8,-,-,-
CCN1CC=C2C(C1)C(c1ccc(Cl)s1)C(C#N)=C(N)C2(C#N)C#N (stereo not drawn),-,-,11,-,-,-
O=S(=O)(c1ccc(Cl)c(Cl)c1)c1snnc1-c1ccccc1,-,-4.2,-,-,-,-
Oc1[nH]c2c(Cl)cc(Cl)cc2c1N=NC(=S)NCC1CCCO1 (stereo not drawn),-,-,-,-,12,52
CCOc1ccc(CCNC(=O)c2cc(-c3ccccc3)c(N3CCOCC3)s2)cc1OCC,-,-,6,-,-,-
N#Cc1ccc(OCCN2CCc3ccccc3C2)cc1,-,-,-,-,-,-
CC(C)(C)[C@H]1CCC(=O)N([C@H](CSc2ccccc2)Cc2ccccc2)CC1,-,-,-,-6.8,-,-
